Hsp70 act: Hsp70 transcriptional activation, primary screen; activation, % at 10 µM; 200,000 tested, 0.04% active; AID 1203; HeLa Hsp70 promoter luciferase reporter, luminescence; scaled: vehicle 0, proteasome-inhibitor control 100%;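 active = activation above the mean across all tested compounds plus 3 SD, cutoff set per campaign, cut at about 5.5% in these data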;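 also: 100% = MG132 at 30 µM as the positive control and 0% = DMSO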
CHOP inh: CHOP inhibition in unfolded protein response; CHO-K1 CHOP-promoter luciferase, tunicamycin-induced, 15-18 h; inhibition, % at 10 µM; 220,000 tested, 3.8% active; AID 2732;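 active = compounds that reduced the stress-induced luciferase reporter signal by more than about 70% of percent inhibition, limit read from the data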;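 also: 0% = tunicamycin plus vehicle and 100% = wells without tunicamycin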
S1P3 antag: antagonists of human S1P3 receptor | CHO S1P3 NFAT-BLA reporter, FRET fluorescence, antagonist mode | AID 485 | inhibition, % at 4.98 µM | 170,000 tested, 0.27% active;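 active = inhibition above the plate cutoff, the mean inhibition of test wells on that plate plus 3 SD, cut at about 28% in these data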;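 also: cells challenged with S1P at its EC80 of 0.8 µM; blue over green emission ratio from cleaved BLA substrate after 4 h stimulation; 0% = S1P-stimulated wells and 100% = unstimulated DMSO-only wells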
Target sequence (Q99500 whole entry, looked up): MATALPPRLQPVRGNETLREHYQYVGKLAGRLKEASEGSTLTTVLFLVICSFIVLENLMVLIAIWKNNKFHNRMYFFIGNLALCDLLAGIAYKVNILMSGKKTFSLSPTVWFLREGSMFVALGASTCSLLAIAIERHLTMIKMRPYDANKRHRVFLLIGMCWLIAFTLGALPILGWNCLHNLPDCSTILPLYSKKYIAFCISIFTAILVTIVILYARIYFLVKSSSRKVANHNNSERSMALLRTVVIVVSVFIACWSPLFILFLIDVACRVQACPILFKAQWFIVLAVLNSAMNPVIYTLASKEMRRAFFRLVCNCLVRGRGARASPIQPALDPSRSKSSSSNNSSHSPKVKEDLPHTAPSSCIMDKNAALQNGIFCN
Mdm2 ligase inh: inhibitors of human Mdm2 E3 ubiquitin ligase; 210,000 tested, 0.11% active; signal enhancement, % at 5 µM; cell-based MDM2 ubiquitination luciferase reporter, 2 h; 0 = plate control, 100 = twice control, blank-subtracted; Q00987; AID 1230;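 active = signal enhancement of 30% or more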;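 also: luminescence tracks abundance of the self-degrading MDM2-luciferase fusion protein; higher signal means inhibition of MDM2 E3 ligase activity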
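Assay system: mammalian cells stably expressing self-ubiquitinating, self-degrading MDM2 E3–luciferase fusion. Quantity: 2000 cells in each well. Medium: DMEM culture medium. Compound dosing: single-point 5 µM. Timing: cell settling 4 h, compound treatment 2 h, both 37 °C. Technique: luciferase luminescence. Read-out basis: percent signal gain over controls, blank-subtracted. Benchmarks: plate controls and plate blanks.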
CHOP confirm: confirmation of CHOP induction inhibitors. shares compounds with CHOP inh. CHO-CHOP promoter luciferase reporter, tunicamycin-induced, luminescence. inhibition, % at 10 µM. 2,100 tested, 45% active. AID 504437;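 active = mean of three repeat readings of reporter signal inhibition above a set limit, cut at about 70% in these data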;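 also: 0% = tunicamycin plus vehicle and 100% = wells lacking tunicamycin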
Numbers without * were called inactive; · = no result given. The list is not random: actives were taken first. Their share in the collection is about 4%.

SMILES | Hsp70 act | CHOP inh | S1P3 antag | Mdm2 ligase inh | CHOP confirm
Cc1cccc(N=Nc2c(N)n[nH]c2-c2ccc(Cl)cc2)c1 | 0 | 109* | · | -9 | 108*
NC(N)=N/N=C/c1ccccc1 | 0 | 3 | · | -12 | ·
Cc1ccc(C(=O)NNC(=O)CSc2nnc3c(n2)[nH]c2ccc(C)cc23)cc1 | -1 | 104* | · | -3 | 13
O=C(CNS(=O)(=O)c1c(Cl)cccc1Cl)OCc1csc(-c2ccccc2)n1 | 0 | 35 | -3 | -5 | ·
CC(=O)NCCCNS(=O)(=O)c1ccc(C)cc1 | 0 | 22 | -4 | 3 | ·
CC1CCc2cc(F)ccc2N1C(=O)CSc1nnc2c(n1)[nH]c1ccc(F)cc12 (configuration not stated) | 0 | 101* | · | -7 | 110*
COC(=O)/C=C1\OC(c2ccccc2)=CC1=O | 0 | 108* | -9 | -2 | -53
O=C(Nc1ccccc1Cl)c1ccccc1Oc1ccc(C(F)(F)F)cc1[N+](=O)[O-] | -1 | 105* | · | -19 | 81*
CCCCC1=CC2=C(c3ccco3)C(=O)C(C)(OC(=O)c3ccc(OC)cc3)C(=O)C2=CN1c1ccccc1 (configuration not stated) | · | 104* | · | 28 | -64
O=S(=O)(c1ccc(Cl)cc1)N1CCNCC1 | 0 | -9 | -20 | -7 | ·
CCC(C)[C@H](NC(=O)NCCCn1ccnc1)C(=O)OC (some centres not stated) | 0 | -1 | -10 | 2 | ·
FC(F)(F)c1cccc(CN2CCC(c3cc(-c4cccs4)n[nH]3)CC2)c1 | 0 | 104* | 4 | -15 | 94*
O=C1NCCCC1C(=O)N/N=C/c1ccccc1 (configuration not stated) | 0 | 32 | · | -3 | ·
O=C(OCc1nnc(-c2ccccc2)o1)c1ccc(Cl)cc1 | 0 | 42 | -7 | 0 | ·
CC(/C=N/NC(=O)c1cc(-c2cccn2C)n[nH]1)=C\c1ccccc1 | · | 2 | 5 | -19 | ·
CCOC(=O)c1c2ccc(OCC(=O)N/N=C/c3ccc(Cl)cc3)cc2n2ccccc12 | 0 | 104* | · | 3 | 0
CCCCc1ccc(NC(=S)Nc2ccc(Cl)c(S(=O)(=O)N(C)C)c2)cc1 | 0 | 105* | -9 | 14 | 83*
CCCCn1c(=O)nc2n(-c3ccc(Cl)cc3)c3ccccc3cc-2c1=O | 0 | 27 | -15 | -16 | ·
OC(c1ccc(OCc2ccccc2)cc1)c1nnc(-c2ccccc2)o1 (configuration not stated) | 0 | 97* | · | -1 | -33
COc1cc(N(C(=O)Cc2cccs2)C(C(=O)NC2CCCCC2)c2ccc(C)cc2)ccc1-n1cnnn1 (configuration not stated) | 0 | 105* | 4 | -21 | 92*
C=CCn1c(SCC(=O)c2[nH]c(C)c(C(=O)OCC)c2C)nc2scc(-c3ccc(OC)c(OC)c3)c2c1=O | 0 | 106* | 1 | · | 50
CCc1ccc(OCC(=O)NC(NC(=S)Nc2ccccc2OC)C(Cl)(Cl)Cl)cc1 (configuration not stated) | 0 | 9 | -1 | -10 | ·
C=CCOC(=O)C1=C(C)NC(C)=C(C(=O)OCC=C)C1/C=C/c1ccccc1 | -1 | 100* | · | 16 | 105*
CCc1ccc(C(=O)/C=C/Nc2ccc(S(=O)(=O)Nc3cnc4ccccc4n3)cc2)cc1 | · | 101* | 8 | · | 9
CC(=O)Nc1ccc(N2CCCCC2)c(C(=O)Nc2cccc(C)c2)c1 | 0 | 31 | · | -8 | ·
SMILES | Hsp70 act | CHOP inh | S1P3 antag | Mdm2 ligase inh | CHOP confirm
COC/C=C/C1=CC2=CC(=O)C(C)(OC(=O)C3CCCC3)C(=O)C2=CO1 (configuration not stated) | · | 99* | · | -15 | 9
CC(CNC(=O)C1CCCCC1C(=O)O)c1ccccc1 (configuration not stated) | 0 | 22 | · | -16 | ·
O=c1c(Cl)c(N/N=C/c2ccc(Cl)cc2)cnn1-c1ccccc1 | 0 | 102* | -17 | 2 | 59
Cc1ccc(Cn2ncc(Cl)c(Cl)c2=O)cc1 | 0 | 107* | -8 | 14 | -26
CC(=O)c1sc(NC(=O)c2ccccc2F)nc1-c1ccccc1 | 0 | -16 | -2 | -8 | ·
Cc1ccccc1CS(=O)(=O)c1nnc([C@H](Cc2ccccc2)NC(=O)OC(C)(C)C)o1 | 0 | 112* | · | -18 | 136*
CCCCCCn1c(-c2ccco2)nc2oc3cc(OC)ccc3c(=O)c2c1=O | 0 | 96* | 5 | -20 | 107*
C#CC(=O)N(c1cccc(OC)c1)C(C(=O)NC1CCCC1)c1cccs1 (configuration not stated) | 0 | 108* | · | -47 | 119*
C=CCNC(=S)N1CCN(c2ncc(C(F)(F)F)cc2Cl)CC1 | · | 1 | -3 | -6 | ·
COc1ccc(OCCCC(=O)NC(C)c2ccccc2)cc1 (configuration not stated) | 0 | 9 | · | -8 | ·
O=C(c1ccc(C#CC2(O)CCCCC2)cc1)N1CCN(C(c2ccccc2)c2ccccc2)CC1 | 0 | 37 | · | -8 | ·
C=CCn1c(=O)[nH]c2cc(C(=O)N3CCN(c4cc(C)ccc4C)CC3)ccc2c1=O | 0 | 97* | · | -6 | 63
COc1ccc(CCNC(=O)CC2SC(=NCCc3ccccc3)NC2=O)cc1 (configuration not stated) | 1 | 5 | -13 | -16 | ·
Cn1c(=O)c([N+](=O)[O-])c(-n2ccnc2)c2ccccc21 | 0 | 103* | 5 | -2 | -90
CCOc1cc(/C=N/NC(=O)COc2cccc(C)c2)ccc1OC(=O)c1cccs1 | 0 | 106* | · | 1 | 94*
COC(=O)c1cc(F)c(-n2cncn2)c(F)c1 | 0 | -12 | · | -58 | ·
Cc1cccc(CSCCNC(=S)Nc2ccccc2)c1 | 0 | -6 | -2 | -12 | ·
Cc1c(C(=O)N/N=C/C(C)C)[nH]c2ccc([N+](=O)[O-])cc12 | 0 | -9 | -8 | -9 | ·
O=C(Cn1cnc2ccccc2c1=O)Nc1nnc(C2CC2)s1 | 0 | 6 | -10 | -13 | ·
Cc1cc(NC(=O)CSc2nnc(NCc3ccccc3)s2)no1 | · | 10 | -5 | · | ·
O=C(CCCN1C(=O)/C(=C\c2cccc(Br)c2)SC1=S)Nc1cccnc1 | 0 | 2 | -6 | · | ·
COc1ccc2sc3c(=O)[nH]c4ccccc4c3c2c1 | 0 | 97* | · | -38 | 46
O=C(CSc1ccc2nnc(-c3cccc(F)c3)n2n1)N1CCCc2ccccc21 | 0 | 105* | -10 | -9 | 33
COc1ccc(OC)c(CN2CCN(Cc3cccc4ccccc34)CC2)c1 | 0 | 22 | 0 | -5 | ·
CC(=O)Nc1ccc(N/C=C(\C=O)c2nc3ccccc3o2)cc1 | 0 | -24 | -2 | -1 | ·
CC1CN(S(=O)(=O)c2ccc(C(=O)Nc3nc(-c4cc5ccccc5o4)cs3)cc2)CC(C)O1 (configuration not stated) | 0 | 107* | -3 | -13 | 73*
CC(C)CCN(C(=O)Cc1ccc(Cl)c(Cl)c1)c1c(N)n(Cc2ccccc2)c(=O)[nH]c1=O | 0 | 103* | -4 | 7 | 108*
CC(C)(C)c1ccc(CN2N=Nc3ccccc3S2(=O)=O)cc1 | 0 | 108* | · | 6 | 124*
